Active and inactive are the calls of the source. No cut-off for these calls is given here.
Legend:
SW480 [1] = test: Potency index, ratio of parthenolide IC50 to compound IC50 for cell growth inhibition of human SW480 cells; type: functional
HeLa [2] = test: Cytotoxicity against human HeLa cells expressing GFP assessed as cell growth inhibition after 3 days by presto blue dye based plate reader method; type: functional; conditions: 72 h
Summary of the method: (§1)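 Cells in DMEM high glucose/10% FBS (A2780 in RPMI/10% FBS), 4,000 per well, overnight, then 40 to 0.039 µM or vehicle, 24, 48, 72 h at 37°C, 5% CO2; PrestoBlue 15 min, fluorescence 560ex/590em; growth as 100×[(T−Tz)/(C−Tz)] per NCI algorithm.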

HeLa [3] = test: Potency index, ratio of ibrutinib IC50 to compound IC50 for cell growth inhibition of human HeLa cells; type: functional
[4] = Cytotoxicity against human MIAPaCa2 cells assessed as cell growth inhibition after 3 days by presto blue dye based plate reader method; type: functional; conditions: MIA PaCa-2, 72 h; summary of the method: as §1
SW480 [5] = test: Cytotoxicity against human SW480 cells assessed as cell growth inhibition after 3 days by presto blue dye based plate reader method; type: functional; conditions: SW480, 72 h
A2780 [6] = test: Potency index, ratio of ibrutinib EC50 to compound EC50 for cell growth inhibition of human A2780 cells; type: functional
MIA PaCa-2 [7] = test: Potency index, ratio of parthenolide IC50 to compound IC50 for cell growth inhibition of human MIAPaCa2 cells; type: functional
A2780 [8] = test: Potency index, ratio of parthenolide EC50 to compound EC50 for cell growth inhibition of human A2780 cells; type: functional
HeLa [9] = test: Potency index, ratio of parthenolide IC50 to compound IC50 for cell growth inhibition of human HeLa cells; type: functional
A2780 [10] = test: Cytotoxicity against human A2780 cells assessed as cell growth inhibition after 3 days by presto blue dye based plate reader method; type: functional; conditions: A2780, 72 h; summary of the method: as §1
MIA PaCa-2 [11] = test: Potency index, ratio of ibrutinib IC50 to compound IC50 for cell growth inhibition of human MIAPaCa2 cells; type: functional
SW480 [12] = test: Potency index, ratio of ibrutinib IC50 to compound IC50 for cell growth inhibition of human SW480 cells; type: functional
A2780 [13] = test: Anticancer activity against human A2780 cells xenografted in nude C57B6 mouse orthotopic model of ovarian cancer assessed as tumor growth inhibition administered ip 5 days a week for 4 weeks; type: functional
Summary of the method: (§2)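 Nude mice injected with 2 million A2780 ovarian cancer cells; treatment began day 3 (7 groups). Arms: vehicle, 1, 2.5 or 5 mg/kg given 5 days/week to day 30; cisplatin 2 or 4 mg/kg on days 5, 9, 14, 21; or 2.5 mg/kg plus 2 mg/kg cisplatin. Day 30: mice sacrificed, tumors removed and weighed.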

Mus musculus [14] = test: Downregulation of Mcl-1 in human A2780 cells xenografted in nude C57B6 mouse in presence of cisplatin by […]; type: functional, organism-based
Mus musculus [15] = test: Toxicity in nude C57B6 mouse orthotopic model of ovarian cancer xenografted with human A2780 cells assessed overt toxicity at 1 to 5 mg/kg administered ip 5 days a week for 4 weeks; type: organism-based; conditions: in vivo
MDA-MB-231 [16] = test: Cytotoxicity against human MDA-MB-231 cells assessed as cell growth inhibition at 0.039 to 40 uM by presto blue dye based plate reader method; type: functional; conditions: TDE = time-dependent effect
serum albumin = serum albumin (Homo sapiens, UniProt P02768); test: Binding affinity to human serum albumin assessed as half life by HPLC analysis; type: ADME
MDA-MB-231 [17] = test: Cytotoxicity against human MDA-MB-231 cells assessed as cell growth inhibition after 3 days by presto blue dye based plate reader method; type: functional; summary of the method: as §1
[18] = Inhibition of TNFalpha-induced IKKbeta-mediated NF-kappaB activity in human A549 cells after 2 hrs followed by TNFalpha addition for 3 hrs by ONE-Glo Luciferase reporter based luminescence assay; type: cell-based
Summary of the method: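 A549 NF-κB luciferase cells (hygromycin B-maintained), 50,000 per well overnight; compound 2 h, then 20 ng/mL TNFα 3 h; alamarBlue 3 h as seeding/viability control; ONE-Glo added, 10 min room temperature, luminescence at 1000 ms.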

SK-OV-3 [19] = test: Induction of apoptosis in human SKOV3 cells assessed as caspase 3/7 activation after 24 hrs in presence of cisplatin by Caspase Glo-3/7 luminescence assay; type: functional, cell-based
Summary of the method: (§3)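 SKOV3 at 3,000 cells per well, overnight; compound 24 h; alamarBlue 3 h with fluorescence 560ex/590em as viability read; Caspase-Glo 3/7 reagent, shaken 30 s, 1 h room temperature, luminescence at 1000 ms integration.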

HeLa [20] = test: Anticlonogenic activity against human HeLa cells assessed as inhibition of colony formation after 2 to 7 days by crystal violet staining; type: functional, cell-based
Summary of the method: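 HeLa cells seeded at 500-1000 per well, grown 24 h, drug-treated 48 h at 37°C (DMSO control), then fresh medium for 7 days; methanol fixed 15 min, 0.1% crystal violet 30 min at room temperature, colonies over 50 cells counted.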

A549 [21] = test: Inhibition of TNFalpha-induced IKKbeta-mediated NF-kappaB activity in human A549 cells at 10 uM after 2 hrs followed by TNFalpha addition for 3 hrs by ONE-Glo Luciferase reporter based luminescence assay; type: cell-based
Mus musculus [22] = test: Downregulation of NF-kappaB p65 in human A2780 cells xenografted in nude C57B6 mouse by immunohistochemistry method; type: functional, organism-based
Summary of the method: (§4)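 A2780 tumors from the day-30 nude-mouse study: H&E staining to locate tumor areas, cores punched into a tissue microarray, sections stained with rabbit anti-p65 or anti-Mcl-1 via polymer detection, scored 0-3 by percentage of positive cells (3 = ≥67% positive).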

SK-OV-3 [23] = test: Induction of apoptosis in human SKOV3 cells assessed as caspase 3/7 activation after 24 hrs in absence of cisplatin by Caspase Glo-3/7 luminescence assay; type: functional, cell-based; summary of the method: as §3
A549 [24] = test: Inhibition of TNFalpha-induced IKKbeta-mediated NF-kappaB activity in human A549 cells at 10 uM after 2 hrs followed by TNFalpha addition for 7 hrs by ONE-Glo Luciferase reporter based luminescence assay; type: cell-based
Summary of the method: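 A549 luciferase cells grown 5 passages without TNFα then 2 passages with or without 5 ng/mL TNFα; 50,000 per well overnight; 10 µM compound 2 h; then 20 ng/mL TNFα 7 h; PrestoBlue 10 min (560ex/590em) viability; ONE-Glo 10 min, luminescence 1000 ms.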

A2780 [25] = test: Potentiation of cisplatin-induced growth inhibition of human A2780 cells assessed as combination index at 1 to 10 uM after 3 days; type: functional
Summary of the method: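 Combination index values derived from median effect plots and dose-effect curves of combined treatments.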

[26] = target: T1, Inhibitor of nuclear factor kappa-B kinase subunit beta (Homo sapiens) (UniProt O14920); test: Inhibition of IKKbeta in human MIAPaCa2 cells assessed as reduction in IkappaBalpha phosphorylation at 10 to 20 uM by Western blot analysis; type: cell-based; conditions: MIA PaCa-2
T1 sequence (whole entry): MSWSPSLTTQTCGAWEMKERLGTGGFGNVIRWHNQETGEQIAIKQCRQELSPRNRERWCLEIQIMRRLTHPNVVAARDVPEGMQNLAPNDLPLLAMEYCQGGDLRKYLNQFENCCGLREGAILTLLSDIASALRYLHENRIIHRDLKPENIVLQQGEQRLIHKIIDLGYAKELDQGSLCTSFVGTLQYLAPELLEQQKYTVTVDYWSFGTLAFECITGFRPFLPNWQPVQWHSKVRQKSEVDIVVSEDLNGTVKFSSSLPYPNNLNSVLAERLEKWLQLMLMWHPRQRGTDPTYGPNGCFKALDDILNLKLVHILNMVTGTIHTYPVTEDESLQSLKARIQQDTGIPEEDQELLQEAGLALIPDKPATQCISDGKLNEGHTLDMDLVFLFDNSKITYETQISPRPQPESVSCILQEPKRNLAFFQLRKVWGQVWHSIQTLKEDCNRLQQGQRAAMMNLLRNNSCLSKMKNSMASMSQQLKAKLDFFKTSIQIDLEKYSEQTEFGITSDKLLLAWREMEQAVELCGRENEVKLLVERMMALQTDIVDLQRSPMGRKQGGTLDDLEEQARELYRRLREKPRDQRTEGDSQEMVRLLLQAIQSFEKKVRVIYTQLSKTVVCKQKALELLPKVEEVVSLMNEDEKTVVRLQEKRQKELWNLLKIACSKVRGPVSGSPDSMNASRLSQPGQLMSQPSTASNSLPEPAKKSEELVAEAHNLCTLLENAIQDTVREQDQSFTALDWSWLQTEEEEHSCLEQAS

A2780 [27] = test: Anticancer activity against human A2780 cells xenografted in nude C57B6 mouse orthotopic model of ovarian cancer assessed as tumor growth inhibition at 5 mg/kg administered ip 5 days a week for 4 weeks; type: functional; conditions: read-out: TGI; summary of the method: as §2
A2780 [28] = test: Anticancer activity against human A2780 cells xenografted in nude C57B6 mouse orthotopic model of ovarian cancer assessed as tumor growth inhibition at 2.5 mg/kg administered ip 5 days a week for 4 weeks; type: functional; conditions: read-out: TGI; summary of the method: as §2
HeLa [29] = test: Induction of apoptosis in human HeLa cells assessed as PARP cleavage after 24 to 48 hrs by Western blot analysis; type: functional, cell-based
Summary of the method: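 Cells collected with media and trypsinized pellet combined, lysed in RIPA buffer (pH 8.0), 4-20% SDS-PAGE, Western blot with anti-PARP to detect cleavage; HeLa timepoint 48 h.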

A2780 [30] = test: Anticancer activity against human A2780 cells xenografted in nude C57B6 mouse orthotopic model of ovarian cancer assessed as tumor growth inhibition at 2.5 mg/kg administered ip 5 days a week for 4 weeks in presence of 2 mg/kg of cisplatin; type: functional; summary of the method: as §2
Mus musculus [31] = test: Downregulation of Mcl-1 in human A2780 cells xenografted in nude C57B6 mouse by immunohistochemistry method; type: functional, organism-based; summary of the method: as §4
[32] = target: T1, Inhibitor of nuclear factor kappa-B kinase subunit beta (Homo sapiens); test: Inhibition of IKKbeta in human MDA-MB-231 cells assessed as reduction in IkappaBalpha phosphorylation by Western blot analysis; type: cell-based
Summary of the method: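 MDA-MB-231 cytoplasmic fractions: swelling 30 min on ice in HEPES/KCl/EDTA/DTT buffer with inhibitors, 1.25% NP-40, centrifuged; lysates on 4-20% gels, PVDF, anti-phospho-IκBα and anti-IκBα, tubulin or GAPDH loading control, ECL detection.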

Mus musculus [33] = test: Downregulation of NF-kappaB p65 in human A2780 cells xenografted in nude C57B6 mouse in presence of cisplatin by […]; type: functional, organism-based

Sequence of serum albumin (P02768 whole entry): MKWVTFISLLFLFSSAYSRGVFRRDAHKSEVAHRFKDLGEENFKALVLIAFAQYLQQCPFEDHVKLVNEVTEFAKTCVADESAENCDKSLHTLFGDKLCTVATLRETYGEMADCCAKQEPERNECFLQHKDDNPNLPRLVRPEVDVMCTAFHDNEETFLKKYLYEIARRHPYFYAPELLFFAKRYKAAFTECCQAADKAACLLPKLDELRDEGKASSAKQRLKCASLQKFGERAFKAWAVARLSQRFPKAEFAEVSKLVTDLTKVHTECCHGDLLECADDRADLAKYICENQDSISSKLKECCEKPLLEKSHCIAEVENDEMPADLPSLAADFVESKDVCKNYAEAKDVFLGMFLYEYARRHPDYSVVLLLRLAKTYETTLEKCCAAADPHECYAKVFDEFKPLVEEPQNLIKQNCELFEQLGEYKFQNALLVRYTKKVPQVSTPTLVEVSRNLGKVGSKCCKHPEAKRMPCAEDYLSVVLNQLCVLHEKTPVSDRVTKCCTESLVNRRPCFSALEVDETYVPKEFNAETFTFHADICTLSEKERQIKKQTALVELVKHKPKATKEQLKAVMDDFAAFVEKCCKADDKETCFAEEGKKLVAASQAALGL

C=C1CC2(OC1=O)C(=O)Nc1c(C)ccc(C)c12 (configuration not stated)
Ratio IC50 (SW480 [1]): 2
IC50 (HeLa [2]): 3.2 µM
Ratio IC50 (HeLa [3]): 5
IC50 [4]: 0.9 µM
IC50 (SW480 [5]): 1.2 µM
Ratio EC50 (A2780 [6]): 20
Ratio IC50 (MIA PaCa-2 [7]): 2
Ratio EC50 (A2780 [8]): 13
Ratio IC50 (HeLa [9]): 2
EC50 (A2780 [10]): 1 µM
Ratio IC50 (MIA PaCa-2 [11]): 5
Ratio IC50 (SW480 [12]): 5

C=C1CC2(OC1=O)C(=O)Nc1ccccc12 (configuration not stated)
TGI (A2780 [13]): 10%
inhibition (A2780 [13]): Dose-dependent effect
Activity (Mus musculus [14]): Active
Activity (Mus musculus [15]): Non-toxic
growth inhibition (GI) (MDA-MB-231 [16]): tde
half-life (serum albumin): 4.83 h
growth inhibition (GI) (MDA-MB-231 [17]): Dose-dependent effect
IC50 [18]: 4 µM
Activity (SK-OV-3 [19]): Active
inhibition (HeLa [20]): Dose-dependent effect
inhibition (A549 [21]): > 70%
Activity (Mus musculus [22]): Active
Activity (SK-OV-3 [23]): Active
inhibition (A549 [24]): 75%
CI (A2780 [25]): <1
inhibition [26]: Active
Ratio EC50 (A2780 [8]): 4
inhibition in vivo at 5 mg/kg (A2780 [27]): 40%
inhibition in vivo at 2.5 mg/kg (A2780 [28]): 21%
EC50 (A2780 [10]): 2.3 µM
Activity (HeLa [29]): Active
TGI (A2780 [30]): 65%
Activity (Mus musculus [31]): Active
inhibition [32]: Active
Activity (Mus musculus [33]): Active

— ChEMBL document CHEMBL3822425, “Isatin Derived Spirocyclic Analogues with α-Methylene-γ-butyrolactone as Anticancer Agents: A Structure-Activity Relationship Study” (J Med Chem, 2016)
